Assay results reported in ChEMBL document CHEMBL1123430, “Potential tumor- or organ-imaging agents. 26. Polyiodinated 2-substituted triacylglycerols as hepatographic agents” (J Med Chem, 1986).

What follows are compounds tested on Rattus norvegicus (assay: Percentage […]/CH3OH extract of the radiolabeled compound in rat plasma 5 minutes after iv administration). Settings: not given.
Assay type: functional
Summary of the method: (§1)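 Liver and plasma were taken at 5 or 30 min. Plasma was extracted by a modified Folch procedure, and liver was homogenized and extracted. Extracts were run on TLC in hexane/ethyl acetate (5:2) for esters or THF/hexane (1:1) for acids, with unlabeled compound as reference. Plates were cut into 1-cm strips and counted. Values are percent ± SEM, n = 3-5.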

SMILES | Activity
CCCCCCCCCCCCCCCC(=O)OCC(COC(=O)CCCCCCCCCCCCCCC)OC(=O)CCCCCCCCCCCCCCCCc1c(I)cc(I)c(N)c1I | 83.8%

These compounds were tested on Rattus norvegicus (assay: Distribution of radioactivity of radiolabeled compound in liver of female rats 30 minutes after intravenous administration). Settings: in vivo, 0.5 h.
Assay type: ADME, organism-based

SMILES | Dose
CCCCCCCCCCCCCCCC(=O)OCC(COC(=O)CCCCCCCCCCCCCCC)OC(=O)CCCCCCCCCCCCCCCCc1c(I)cc(I)c(N)c1I | 5.97%

These compounds were tested on Rattus norvegicus (assay: Percentage […]/CH3OH extract of the radiolabeled compound in rat liver 5 minutes after iv administration). Settings: not given.
Assay type: functional
Summary of the method: as §1

SMILES | Activity
CCCCCCCCCCCCCCCC(=O)OCC(COC(=O)CCCCCCCCCCCCCCC)OC(=O)CCCCCCCCCCCCCCCCc1c(I)cc(I)c(N)c1I | 44.3%

These compounds were tested on Rattus norvegicus (assay: Percentage […]/CH3OH extract of the radiolabeled compound in rat plasma 30 minutes after iv administration). Settings: not given.
Assay type: functional
Summary of the method: as §1

SMILES | Activity
CCCCCCCCCCCCCCCC(=O)OCC(COC(=O)CCCCCCCCCCCCCCC)OC(=O)CCCCCCCCCCCCCCCCc1c(I)cc(I)c(N)c1I | 71.3%

These compounds were tested on Rattus norvegicus (assay: Polyacrylamide Gel Electrophoresis (PAGE) analysis of rat plasma 30 min after intravenous administration of radiolabeled compound in low-density lipoprotein). Settings: not given.
Assay type: functional, organism-based
Summary of the method: (§2)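 Gels were sectioned and counted in a γ counter. Radioactivity in each band (stacking gel, LDL, HDL, albumin, below albumin) is expressed as a percentage of the total radioactivity applied to the gel, ± SEM, n = 3-5.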

SMILES | Concentration
CCCCCCCCCCCCCCCC(=O)OCC(COC(=O)CCCCCCCCCCCCCCC)OC(=O)CCCCCCCCCCCCCCCCc1c(I)cc(I)c(N)c1I | 8.6

The compounds below were run on Rattus norvegicus (assay: Distribution of radioactivity of radiolabeled compound in heart of female rats 30 minutes after intravenous administration at). Settings: in vivo, 0.5 h.
Assay type: ADME, organism-based

SMILES | Dose
CCCCCCCCCCCCCCCC(=O)OCC(COC(=O)CCCCCCCCCCCCCCC)OC(=O)CCCCCCCCCCCCCCCCc1c(I)cc(I)c(N)c1I | 0.74%

Each compound was assayed on Rattus norvegicus (assay: Distribution of radioactivity of radiolabeled compound in blood of female rats 5 minutes after intravenous administration). Settings: in vivo.
Assay type: ADME, organism-based

SMILES | Dose
CCCCCCCCCCCCCCCC(=O)OCC(COC(=O)CCCCCCCCCCCCCCC)OC(=O)CCCCCCCCCCCCCCCCc1c(I)cc(I)c(N)c1I | 2.5%

These compounds were tested on Rattus norvegicus (assay: Distribution of radioactivity of radiolabeled compound in lung of female rats 30 minutes after intravenous administration). Settings: in vivo, 0.5 h.
Assay type: ADME, organism-based

SMILES | Dose
CCCCCCCCCCCCCCCC(=O)OCC(COC(=O)CCCCCCCCCCCCCCC)OC(=O)CCCCCCCCCCCCCCCCc1c(I)cc(I)c(N)c1I | 1.72%

Each compound was assayed on Rattus norvegicus (assay: Percentage parent compound in rat liver 5 minutes after iv administration of the radiolabeled compound by thin-layer chromatography). Settings: not given.
Assay type: functional
Summary of the method: as §1

SMILES | Activity
CCCCCCCCCCCCCCCC(=O)OCC(COC(=O)CCCCCCCCCCCCCCC)OC(=O)CCCCCCCCCCCCCCCCc1c(I)cc(I)c(N)c1I | 24%

Each compound was assayed on Rattus norvegicus (assay: Polyacrylamide Gel Electrophoresis (PAGE) analysis of rat plasma 5 min after intravenous administration of radiolabeled compound (below albumin)). Settings: not given.
Assay type: functional, organism-based
Summary of the method: as §2

SMILES | Concentration
CCCCCCCCCCCCCCCC(=O)OCC(COC(=O)CCCCCCCCCCCCCCC)OC(=O)CCCCCCCCCCCCCCCCc1c(I)cc(I)c(N)c1I | 2.7

Each compound was assayed on Rattus norvegicus (assay: Distribution of radioactivity of radiolabeled compound in blood of female rats 30 minutes after intravenous administration). Settings: in vivo, 0.5 h.
Assay type: ADME, organism-based

SMILES | Dose
CCCCCCCCCCCCCCCC(=O)OCC(COC(=O)CCCCCCCCCCCCCCC)OC(=O)CCCCCCCCCCCCCCCCc1c(I)cc(I)c(N)c1I | 1.42%

The compounds below were run on Rattus norvegicus (assay: Distribution of radioactivity of radiolabeled compound in kidney of female rats 5 minutes after intravenous administration). Settings: in vivo.
Assay type: ADME, organism-based

SMILES | Dose
CCCCCCCCCCCCCCCC(=O)OCC(COC(=O)CCCCCCCCCCCCCCC)OC(=O)CCCCCCCCCCCCCCCCc1c(I)cc(I)c(N)c1I | 0.42%

The compounds below were run on Rattus norvegicus (assay: Polyacrylamide Gel Electrophoresis (PAGE) analysis of rat plasma 5 minutes after intravenous administration of radiolabeled compound in stacking gel). Settings: not given.
Assay type: functional, organism-based
Summary of the method: (§3)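 ¹²⁵I-labeled compound, radioiodinated by exchange in a pivalic acid melt, solubilized in normal saline with Tween 20 and given iv to adult female Sprague–Dawley rats (200–250 g), 5–30 μCi/animal, 3–4 rats per time point. Plasma was run on polyacrylamide gels. Gels were sectioned and gamma counted. Radioactivity per band (stacking gel, LDL, HDL, albumin, below albumin) is given as % of total applied; mean ± SEM, n = 3-5.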

SMILES | Concentration
CCCCCCCCCCCCCCCC(=O)OCC(COC(=O)CCCCCCCCCCCCCCC)OC(=O)CCCCCCCCCCCCCCCCc1c(I)cc(I)c(N)c1I | 4.6%

What follows are compounds tested on Rattus norvegicus (assay: Percentage parent compound in rat plasma 30 minutes after iv administration of the radiolabeled compound by thin-layer chromatography). Settings: not given.
Assay type: functional
Summary of the method: as §1

SMILES | Activity
CCCCCCCCCCCCCCCC(=O)OCC(COC(=O)CCCCCCCCCCCCCCC)OC(=O)CCCCCCCCCCCCCCCCc1c(I)cc(I)c(N)c1I | 23.8%

These compounds were tested on Rattus norvegicus (assay: Polyacrylamide Gel Electrophoresis (PAGE) analysis of rat plasma 30 min after intravenous administration of radiolabeled compound (below albumin)). Settings: not given.
Assay type: functional, organism-based
Summary of the method: as §2

SMILES | Concentration
CCCCCCCCCCCCCCCC(=O)OCC(COC(=O)CCCCCCCCCCCCCCC)OC(=O)CCCCCCCCCCCCCCCCc1c(I)cc(I)c(N)c1I | 9

The compounds below were run on Rattus norvegicus (assay: Percentage parent compound in rat liver 30 minutes after iv administration of the radiolabeled compound by thin-layer chromatography). Settings: not given.
Assay type: functional
Summary of the method: as §1

SMILES | Activity
CCCCCCCCCCCCCCCC(=O)OCC(COC(=O)CCCCCCCCCCCCCCC)OC(=O)CCCCCCCCCCCCCCCCc1c(I)cc(I)c(N)c1I | 40.8%

What follows are compounds tested on Rattus norvegicus (assay: Percentage […]/CH3OH extract of the radiolabeled compound in rat liver 30 minutes after iv administration). Settings: not given.
Assay type: functional
Summary of the method: as §1

SMILES | Activity
CCCCCCCCCCCCCCCC(=O)OCC(COC(=O)CCCCCCCCCCCCCCC)OC(=O)CCCCCCCCCCCCCCCCc1c(I)cc(I)c(N)c1I | 47.2%

What follows are compounds tested on Rattus norvegicus (assay: Polyacrylamide Gel Electrophoresis (PAGE) analysis of rat plasma 30 min after intravenous administration of radiolabeled compound in albumin). Settings: not given.
Assay type: functional, organism-based
Summary of the method: as §2

SMILES | Concentration
CCCCCCCCCCCCCCCC(=O)OCC(COC(=O)CCCCCCCCCCCCCCC)OC(=O)CCCCCCCCCCCCCCCCc1c(I)cc(I)c(N)c1I | 44.6

What follows are compounds tested on Rattus norvegicus (assay: Polyacrylamide Gel Electrophoresis (PAGE) analysis of rat plasma 30 min after intravenous administration of radiolabeled compound in stacking gel). Settings: not given.
Assay type: functional, organism-based
Summary of the method: as §2

SMILES | Concentration
CCCCCCCCCCCCCCCC(=O)OCC(COC(=O)CCCCCCCCCCCCCCC)OC(=O)CCCCCCCCCCCCCCCCc1c(I)cc(I)c(N)c1I | 10.9

Each compound was assayed on Rattus norvegicus (assay: Distribution of radioactivity of radiolabeled compound in liver of female rats 5 minutes after intravenous administration). Settings: in vivo.
Assay type: ADME, organism-based

SMILES | Dose
CCCCCCCCCCCCCCCC(=O)OCC(COC(=O)CCCCCCCCCCCCCCC)OC(=O)CCCCCCCCCCCCCCCCc1c(I)cc(I)c(N)c1I | 4.07%

These compounds were tested on Rattus norvegicus (assay: Polyacrylamide Gel Electrophoresis (PAGE) analysis of rat plasma 5 minutes after intravenous administration of radiolabeled compound in low-density lipoprotein). Settings: not given.
Assay type: functional, organism-based
Summary of the method: as §3

SMILES | Concentration
CCCCCCCCCCCCCCCC(=O)OCC(COC(=O)CCCCCCCCCCCCCCC)OC(=O)CCCCCCCCCCCCCCCCc1c(I)cc(I)c(N)c1I | 12.6%

What follows are compounds tested on Rattus norvegicus (assay: Polyacrylamide Gel Electrophoresis (PAGE) analysis of rat plasma 5 minutes after intravenous administration of radiolabeled compound in high density lipoprotein). Settings: not given.
Assay type: functional, organism-based
Summary of the method: as §3

SMILES | Concentration
CCCCCCCCCCCCCCCC(=O)OCC(COC(=O)CCCCCCCCCCCCCCC)OC(=O)CCCCCCCCCCCCCCCCc1c(I)cc(I)c(N)c1I | 48.1

These compounds were tested on Rattus norvegicus (assay: Percentage parent compound in rat plasma 5 minutes after iv administration of the radiolabeled compound by thin-layer chromatography). Settings: not given.
Assay type: functional
Summary of the method: as §1

SMILES | Activity
CCCCCCCCCCCCCCCC(=O)OCC(COC(=O)CCCCCCCCCCCCCCC)OC(=O)CCCCCCCCCCCCCCCCc1c(I)cc(I)c(N)c1I | 32.6%

The compounds below were run on Rattus norvegicus (assay: Polyacrylamide Gel Electrophoresis (PAGE) analysis of rat plasma 30 minutes after intravenous administration of radiolabeled compound in high density lipoprotein). Settings: not given.
Assay type: functional, organism-based
Summary of the method: as §2

SMILES | Concentration
CCCCCCCCCCCCCCCC(=O)OCC(COC(=O)CCCCCCCCCCCCCCC)OC(=O)CCCCCCCCCCCCCCCCc1c(I)cc(I)c(N)c1I | 27%

The compounds below were run on Rattus norvegicus (assay: Distribution of radioactivity of radiolabeled compound in lung of female rats 5 minutes after intravenous administration). Settings: in vivo.
Assay type: ADME, organism-based

SMILES | Dose
CCCCCCCCCCCCCCCC(=O)OCC(COC(=O)CCCCCCCCCCCCCCC)OC(=O)CCCCCCCCCCCCCCCCc1c(I)cc(I)c(N)c1I | 3.16%

The compounds below were run on Rattus norvegicus (assay: Distribution of radioactivity of radiolabeled compound in kidney of female rats 30 minutes after intravenous administration). Settings: in vivo, 0.5 h.
Assay type: ADME, organism-based

SMILES | Dose
CCCCCCCCCCCCCCCC(=O)OCC(COC(=O)CCCCCCCCCCCCCCC)OC(=O)CCCCCCCCCCCCCCCCc1c(I)cc(I)c(N)c1I | 1.29%

The compounds below were run on Rattus norvegicus (assay: Distribution of radioactivity of radiolabeled compound in heart of female rats 5 minutes after intravenous administration). Settings: in vivo.
Assay type: ADME, organism-based

SMILES | Dose
CCCCCCCCCCCCCCCC(=O)OCC(COC(=O)CCCCCCCCCCCCCCC)OC(=O)CCCCCCCCCCCCCCCCc1c(I)cc(I)c(N)c1I | 0.49%

Each compound was assayed on Rattus norvegicus (assay: Polyacrylamide Gel Electrophoresis (PAGE) analysis of rat plasma 5 min after intravenous administration of radiolabeled compound in albumin). Settings: not given.
Assay type: functional, organism-based
Summary of the method: as §2

SMILES | Concentration
CCCCCCCCCCCCCCCC(=O)OCC(COC(=O)CCCCCCCCCCCCCCC)OC(=O)CCCCCCCCCCCCCCCCc1c(I)cc(I)c(N)c1I | 32.1
